This is an account of results in ChEMBL document CHEMBL1140469, “Novel, potent THC/anandamide (hybrid) analogs” (Bioorg Med Chem, 2007).

For test [1], the system named is Mus musculus. Briefly: Antinociceptive activity in mouse at 30 mg/kg, iv by tail filck test. Format: functional. The method in brief:
(§1)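 Mouse tail flick to radiant heat from bright light, 10-s cutoff. Baseline latency taken, then iv tail-vein dosing in ethanol:emulphor:saline 1:1:18, 0.1 mL/10 g. Retested 4 min later. Result expressed as %MPE, 6 mice/dose. ED50 from least-squares linear regression against log dose, in µmol/kg. Doses above 30 mg/kg not given.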

For test [2], the system named is Mus musculus. The experiment in a line: Hypothermic activity in mouse assessed as change in rectal temperature at 30 mg/kg, iv after 4 mins. Format: functional. The method in brief: (§2)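 A separate group of mice had rectal temperature taken by thermistor probe inserted 25 mm, before and 4 min after iv dosing in ethanol:emulphor:saline 1:1:18. Change is the pre minus post difference. ED50 from regression against log dose, in µmol/kg; otherwise maximal change given with its dose. Maximum dose 30 mg/kg.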

Test [3] deals with Mus musculus. The experiment in a line: Suppression of spontaneous activity in mouse at 30 mg/kg, iv. In kind it is functional. The gist of the method: (§3)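 Mice dosed iv in ethanol:emulphor:saline 1:1:18. After the 4-min tail-flick retest, each mouse spent 10 min in a photocell cage where beam interruptions were counted. Activity expressed as % of vehicle group, 6 mice/dose. ED50 from regression against log dose, in µmol/kg. Maximum dose 30 mg/kg.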

Another test has as its target Cannabinoid receptor 2 (Homo sapiens, UniProt P34972). The experiment in a line: Displacement of [3H]CP-55940 from human CB2 receptor expressed in CHO cells. Format: cell-based. The gist of the method: (§4)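 Membranes (50 µg) from HEK-293 cells stably expressing human CB1 (DMEM, 10% FBS) or CHO cells stably expressing human CB2 (DMEM, 10% FCS). Incubated with 0.5 nM [3H]CP55,940 and test compound (1 nM–10 µM) in buffer with BSA 5 mg/mL, 1 h at 30 °C. Filtration, scintillation counting. Ki from displacement data; three experiments in triplicate.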
On the technique in general: In a radioligand displacement assay an active substance lowers the binding of a labelled ligand.

The test system of test [4] is Mus musculus. Briefly: Induction of ring immobility in mouse at 30 mg/kg, iv. In kind it is functional. The gist of the method: (§5)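 Right after the temperature reading, iv-dosed mice (ethanol:emulphor:saline 1:1:18) were placed on a 5.5-cm ring set 16 cm high. Time spent motionless over 5 min was recorded. ED50 from regression against log dose, in µmol/kg; otherwise maximal effect given with its dose. Maximum dose 30 mg/kg.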

For the next test, the target named is Cannabinoid receptor 1 (Homo sapiens, UniProt P21554). The experiment in a line: Displacement of [3H]CP-55940 from human CB1 receptor expressed in HEK293 cells. In kind it is cell-based. The method in brief:
as §4

Test [5] deals with Mus musculus. Briefly: Suppression of spontaneous activity in iv dosed mouse. In kind it is functional. The gist of the method:
as §3

The test system of test [6] is Mus musculus. Briefly: Hypothermic activity in iv dosed mouse assessed as change in rectal temperature after 4 mins. Format: functional. The method in brief: as §2
Test [7] concerns Mus musculus. Briefly: Induction of ring immobility in iv dosed mouse. Format: functional. The method in brief:
as §5

The subject of test [8] is Mus musculus. The experiment in a line: Antinociceptive activity in iv dosed mouse by tail filck test. In kind it is functional. The gist of the method: as §1

Cannabinoid receptor 2, sequence (P34972 whole entry): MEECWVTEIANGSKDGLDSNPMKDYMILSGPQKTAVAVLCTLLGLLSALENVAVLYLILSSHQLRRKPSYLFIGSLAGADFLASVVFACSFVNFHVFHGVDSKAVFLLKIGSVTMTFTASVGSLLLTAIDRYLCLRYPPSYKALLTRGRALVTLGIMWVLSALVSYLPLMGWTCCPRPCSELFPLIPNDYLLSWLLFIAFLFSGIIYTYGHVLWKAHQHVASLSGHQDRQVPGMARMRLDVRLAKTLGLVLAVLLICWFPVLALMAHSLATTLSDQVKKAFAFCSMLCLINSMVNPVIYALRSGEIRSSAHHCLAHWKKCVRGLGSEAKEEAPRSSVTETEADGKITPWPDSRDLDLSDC
Cannabinoid receptor 1, sequence (P21554 whole entry): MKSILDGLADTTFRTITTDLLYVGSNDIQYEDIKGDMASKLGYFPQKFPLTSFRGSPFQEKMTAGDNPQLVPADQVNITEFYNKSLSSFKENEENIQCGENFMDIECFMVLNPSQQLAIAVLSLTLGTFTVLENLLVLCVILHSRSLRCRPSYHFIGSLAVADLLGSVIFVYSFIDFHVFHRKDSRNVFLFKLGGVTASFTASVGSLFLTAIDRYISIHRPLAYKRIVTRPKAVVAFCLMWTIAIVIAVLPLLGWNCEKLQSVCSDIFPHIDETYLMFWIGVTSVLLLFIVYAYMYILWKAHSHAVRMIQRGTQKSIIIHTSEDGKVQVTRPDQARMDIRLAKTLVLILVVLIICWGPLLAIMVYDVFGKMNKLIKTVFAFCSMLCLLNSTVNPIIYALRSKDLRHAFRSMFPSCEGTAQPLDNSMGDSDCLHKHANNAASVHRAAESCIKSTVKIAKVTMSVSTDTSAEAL

By Ki is commonly meant a dissociation constant, usually derived from enzyme kinetics or from competition with a known ligand. A lower Ki goes with a stronger hold on the target. Turning to `CCCCCCC(C)(C)c1ccc(OCC/C=C\C/C=C\CCCC(=O)N[C@H](C)CO)cc1`, the Activity was 30.7% in the test on Mus musculus [1], -0.5 °C with Mus musculus [2], 44.9% in the test on Mus musculus [3] and 13.4% in the test on Mus musculus [4]. For the same compound, the Ki stood at 78.2 nM at Cannabinoid receptor 2 and 195 nM on Cannabinoid receptor 1.

Broadly, the ED50 is the midpoint of the dose-response relation. As for `C[C@H](CO)NC(=O)CCC/C=C\C/C=C\CCOc1cccc(C(C)(C)CCCCO)c1`, the ED50 was 1.1 µmol/kg with Mus musculus [5], 2.8 µmol/kg with Mus musculus [6], 0.7 µmol/kg in the test with Mus musculus [7] and 0.6 µmol/kg in the test on Mus musculus [8]. Also, the Ki at Cannabinoid receptor 2 came out at 10.9 nM; at Cannabinoid receptor 1 it was 79 nM.

For `C[C@H](CO)NC(=O)CCC/C=C\C/C=C\CCOc1cccc(C(C)(C)CCCCBr)c1`, the ED50 worked out at 0.7 µmol/kg in the test with Mus musculus [5], 2.1 µmol/kg in the test with Mus musculus [6], 1.4 µmol/kg in the test with Mus musculus [7] and 0.8 µmol/kg with Mus musculus [8]. The figures for the Ki on Cannabinoid receptor 2 and on Cannabinoid receptor 1 were 7.46 nM and 8.87 nM, respectively.

Regarding `C[C@H](CO)NC(=O)CCC/C=C\C/C=C\CCOc1cccc(C(C)(C)CCCCN=[N+]=[N-])c1`, the 50% effective dose (ED50) in the test on Mus musculus [5] was found to be 0.2 µmol/kg; in the test on Mus musculus [6] it was 1.95 µmol/kg; with Mus musculus [7] it was 0.3 µmol/kg; in the test with Mus musculus [8], 0.2 µmol/kg. In addition, the values for the Ki at Cannabinoid receptor 2 and on Cannabinoid receptor 1 were 2.52 nM and 2.74 nM, respectively.

Turning to `CCCCCCC(C)(C)c1cccc(OCC/C=C\C/C=C\C/C=C\CCCC(=O)N[C@H](C)CO)c1`, the Activity in the test on Mus musculus [1] is 61%; with Mus musculus [2], -0.9 °C; with Mus musculus [3] it was 55%; with Mus musculus [4], 22%. The Ki at Cannabinoid receptor 2 stood at 189 nM; on Cannabinoid receptor 1, 131 nM.

`CCCCCCC(C)(C)c1cccc(OCC/C=C\C/C=C\CCCC(=O)N[C@H](C)CO)c1`: the ED50 stood at 3.73 µmol/kg with Mus musculus [5], 7.8 µmol/kg in the test with Mus musculus [6], 9.66 µmol/kg with Mus musculus [7] and 8.45 µmol/kg with Mus musculus [8]. Further, the Ki at Cannabinoid receptor 2 worked out at 21.5 nM; at Cannabinoid receptor 1 it was 8.55 nM.

Take `CCCCCCC(C)(C)c1ccccc1/C=C\C/C=C\C/C=C\CCCC(=O)N[C@H](C)CO`: the Activity is 50% with Mus musculus [1] and -0.87 °C in the test with Mus musculus [2]. Besides, the ED50 with Mus musculus [5] was 25.7 µmol/kg; in the test with Mus musculus [7] it was 27.7 µmol/kg. For the same compound, the results for the Ki on Cannabinoid receptor 2 and at Cannabinoid receptor 1 were 257 nM and 86.3 nM, respectively.
